S100A4 inh HTS = inhibitors of human S100A4 binding to myosin IIA peptide | P26447 | S100A4/TAMRA-MyoIIA peptide fluorescence polarization | inhibition, % at 10.7 µM | 0.14% of 360,000 active;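 active = mean inhibition of at least 70% across replicates, with every replicate also reaching that level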
Target sequence (P26447 whole entry, looked up): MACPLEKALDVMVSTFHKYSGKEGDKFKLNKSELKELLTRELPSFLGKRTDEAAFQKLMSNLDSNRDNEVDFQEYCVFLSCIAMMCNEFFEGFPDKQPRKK
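Material: S100A4 monomer (human). Medium: Calcium-containing HEPES buffer, pH 7.2. Probe or stimulus: labelled myosin peptide probe, 5 nM. Compound dosing: one concentration per compound. Timing: polarization read 5 min after assay mix addition, stable 5–60 min. Benchmarks: DMSO as neutral control, TFP as positive control.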
FGF22 binding = FGF22 (human) thermal shift binding; 1.5% of 340,000 active; activity (Tm shift, normalised), % at 9.99 µM; recombinant FGF22 thermal shift, SYPRO orange fluorescence; percent of sucrose octasulfate shift, DMSO zero; Q9HCT0;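 active = mean Tm shift, scaled 0 neutral to 100 positive control, at about 1.3% or above, every replicate too, limit read from the data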
Target sequence (Q9HCT0 whole entry, looked up): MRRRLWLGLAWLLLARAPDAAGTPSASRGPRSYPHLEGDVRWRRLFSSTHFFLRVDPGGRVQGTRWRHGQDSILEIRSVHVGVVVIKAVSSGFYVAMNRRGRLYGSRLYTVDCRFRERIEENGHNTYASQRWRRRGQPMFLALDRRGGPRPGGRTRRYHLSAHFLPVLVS
E-sel inducer = E-selectin induction on HUVECs | HUVEC E-selectin immunofluorescence imaging; normalized: neutral wells 0, TNF-alpha wells 100 | activation, % at 7.58 µM | 0.37% of 260,000 active | AID 686992;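 active = mean E-selectin-positive cell signal at least 10% of the positive control, reached in at least 60% of replicates, without over 20% cell loss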
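System: HUVEC, human umbilical vein endothelial cells; quantity: 3,000 cells/well; buffer or medium: EGM-2 medium, gelatin-coated wells; dosing: single-point compound dose; detection: immunofluorescence imaging; evaluation: % PE-positive cells; benchmarks: TNF-alpha, DMSO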
miR-122 sensor = inhibitors of miR-122 in Huh7 cells. Huh7 miR-122 Renilla luciferase sensor, 48 h; neutral wells = 0, positive control = 100. activation (reporter increase), % at 12.5 µM. 0.3% of 340,000 active;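 active = mean replicate activation score at least 90 and every replicate individually at or above 90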;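 note: higher luciferase means less miR-122 activity so hits act as miR-122 inhibitors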
SIRT5 block = inhibitors of human sirtuin-5 desuccinylase; AID 652115; inhibition, % at 15 µM; 1.1% of 330,000 active; Q9NXA8; Purified SirT5, succinyl-peptide AMC, trypsin-coupled fluorescence; in the data active = inhibition above about 15%
Target sequence (Q9NXA8 whole entry, looked up): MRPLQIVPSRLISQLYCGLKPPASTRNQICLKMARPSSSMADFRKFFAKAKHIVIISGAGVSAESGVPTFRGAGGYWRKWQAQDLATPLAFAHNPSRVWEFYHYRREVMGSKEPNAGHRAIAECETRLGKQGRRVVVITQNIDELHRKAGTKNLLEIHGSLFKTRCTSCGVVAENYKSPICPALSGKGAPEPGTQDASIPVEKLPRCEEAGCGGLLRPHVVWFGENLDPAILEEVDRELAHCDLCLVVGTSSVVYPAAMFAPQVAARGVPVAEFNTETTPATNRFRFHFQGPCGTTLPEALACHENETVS
* marks the source's active call; other numbers are inactive results; · = not tested or not shown; [ ] = remark or other dose. Shown are actives, neighbours in structure and some others; about 2.5% of the full set was active somewhere.

SMILES | S100A4 inh HTS | FGF22 binding | E-sel inducer | miR-122 sensor | SIRT5 block
COc1ccc(NC(=O)CSc2nncs2)cc1S(N)(=O)=O | -1 | 0 | · | · | -3
COc1cccc(NC(=O)N2C[C@H](O)COC[C@@H]3O[C@H](CC(=O)NC4CCC4)CC[C@H]32)c1 | -1 | 0 | 0 | 11[16.7 µM] | 0
COc1cccc(S(=O)(=O)N(C)C[C@H]2Oc3cc(C4=CCCC4)ccc3S(=O)(=O)N([C@@H](C)CO)C[C@@H]2C)c1 | 3 | 0 | 0 | 27[16.7 µM] | 21*
C[C@H](CO)N1C[C@H](C)[C@H](CN(C)S(=O)(=O)c2ccc(Cl)cc2)Oc2ccc(NC(=O)Nc3ccc(C(F)(F)F)cc3)cc2CC1=O | -5 | 0 | 3 | 94*[16.7 µM] | 1
O=C(/C=C/c1ccccc1)Oc1cccc(C(=S)N2CCOCC2)c1 | 5 | 0 | 3 | -4 | 1
CNC[C@H]1OCCCC[C@@H](C)Oc2ccc(NS(C)(=O)=O)cc2C(=O)N([C@H](C)CO)C[C@@H]1C | · | · | 0 | -3[16.7 µM] | ·
O=C(O)c1cc(NS(=O)(=O)c2ccc3ccccc3c2)ccc1O | -4 | · | · | 6 | 4
O=C(Nc1ccc(Cl)cc1)N[C@@H]1CC[C@H](CCNC(=O)c2cc(Cl)cc(Cl)c2)O[C@@H]1CO | -6 | · | 0 | · | 3
C[C@H](CO)N1C[C@H](C)[C@@H](CN(C)S(=O)(=O)c2ccccc2F)Oc2cc(C#Cc3cccc(F)c3)ccc2S1(=O)=O | 4 | 0 | 2 | -2[16.7 µM] | 1
CC(C)CN(CCCNC(=O)CC1Oc2ccccc2NC1=O)CC(C)C (centres undefined) | 8 | 0 | · | -1 | -3
COc1ccc(NC(=O)COC(=O)c2ccc(S(=O)(=O)N3CCCCCC3)cc2)c(OC)c1 | -2 | 0 | · | -4 | 1
C[C@@H]1CN([C@H](C)CO)C(=O)c2cc(N(C)C)ccc2O[C@H]1CN(C)Cc1ccc(C(=O)O)cc1 | -49 | 0 | 267* | 3[16.7 µM] | 1
CCCS(=O)(=O)N1CCN(Cc2c[nH]c3ccccc23)CC1 | -2 | 43* | · | -7 | -4
COc1ccc(CC(=O)NCc2nnc(SCc3ccc(C)cc3)n2C)cc1 | -5 | 43* | · | · | -1
Cc1cc2nc(SCC(=O)Nc3ccccc3C(=O)O)[nH]c2cc1C | 5 | 2.2* | 2 | · | 0
O=C(NCCCN1CCOCC1)[C@H]1[C@H](CO)[C@H]2Cn3c(cccc3=O)[C@@H]1N2C(=O)C1CCCC1 | 6 | · | 0 | · | 2
CC1=C/C(=C(\c2cc(C)c(O)c(Br)c2)c2ccccc2S(=O)(=O)O)C=C(Br)C1=O | -2 | 0 | 0 | -11 | 16*
COCCNC(=O)C[C@@H]1CC[C@H]2[C@@H](COC[C@H](O)CN2Cc2cccc(-c3ccncc3)c2)O1 | 90* | -1 | 0 | -2[16.7 µM] | 10
C[C@@H]1CN([C@@H](C)CO)C(=O)c2cc(C#Cc3cccnc3)cnc2O[C@H]1CN(C)C(=O)CN(C)C | -6 | 0 | 1 | -5[16.7 µM] | -4
C[C@H]1CN([C@@H](C)CO)C(=O)Cc2cc(NC(=O)C3CCCCC3)ccc2O[C@@H]1CN(C)Cc1ccc(-c2ccccc2)cc1 | 4 | 0 | -1 | 1[16.7 µM] | -4
Cn1cnc(S(=O)(=O)N[C@@H]2CC[C@@H](CC(=O)NCC3CCCCC3)O[C@H]2CO)c1 | 3 | -1 | 0 | · | 0
CNC(=O)c1ccsc1NC(=O)CCS(=O)(=O)c1ccc(C)cc1 | -1 | 0 | · | · | 0
C[C@@H]1CN([C@H](C)CO)C(=O)c2cccc(NC(=O)C3CC3)c2O[C@H]1CN(C)CC1CC1 | 36 | 0 | 111* | 5[16.7 µM] | -6
O=C(c1ccc2c(c1)OCO2)N1C[C@H]2[C@@H](c3ccccc31)[C@H](CO)N2Cc1ccccc1Cl | -1 | -1 | 0 | -1[16.7 µM] | 4
CC1(C)CC(=O)C2=C(C1)c1c(ccc3ccccc13)NC2c1cc([N+](=O)[O-])cc([N+](=O)[O-])c1O (centres undefined) | 7 | 0 | · | · | 17*
SMILES | S100A4 inh HTS | FGF22 binding | E-sel inducer | miR-122 sensor | SIRT5 block
C[C@@H]1CCCCO[C@H](CN(C)Cc2ccncc2)[C@H](C)CN([C@H](C)CO)C(=O)c2cc(NC(=O)CCCN(C)C)ccc2O1 | 6 | · | 0 | -2[16.7 µM] | -5
CS(=O)(=O)N(C(=O)NC(=O)NC12CC3CC(CC(C3)C1)C2)C1CCCCC1 | 2 | 44* | 0 | · | -6
CCOc1ccc(CCN2C(=O)C(=O)N([C@@H](Cc3ccccc3)CN3CCC[C@H]3CN3C(=O)C(=O)NC[C@@H]3Cc3ccc(O)cc3)C[C@@H]2CC(C)C)cc1 | 46 | 0 | 0 | · | -2
C[C@H](CO)N1C[C@H](C)[C@H](CN(C)C(=O)Nc2ccc(F)cc2)Oc2ccc(NC(=O)Nc3ccc(C(F)(F)F)cc3)cc2CC1=O | 2 | 1.2* | 0 | 9[16.7 µM] | 2
Cc1cc(C)cc(N(CC(=O)O)S(=O)(=O)c2c(C)noc2C)c1 | 1 | 0 | · | -3 | -3
O=C(C[C@@H]1C=C[C@@H](NC(=O)c2ccncc2)[C@H](CO)O1)Nc1ccccc1 | 5 | · | 0 | · | -1
Cc1c(-n2c(SCC(=O)NC(C)C(C)C)nc3ccccc3c2=O)c(=O)n(-c2ccccc2)n1C (centres undefined) | 0 | 43* | 0 | · | -1
Cc1ccc(Cn2c(O)c(N=NC(=S)Nc3ccccc3F)c3ccccc32)cc1 | 0 | · | -1 | · | 18*
COCC(=O)N1CC2(C1)[C@H](c1ccc(-c3ccc(F)cc3)cc1)[C@H](CO)N2C(C)=O | -2 | 0 | 0 | · | -2
Nc1c(Br)cc(Br)c2c1C(=O)c1c(cccc1S(=O)(=O)O)C2=O | -24 | 44* | 124* | -3 | -4
CC(C)NC(=O)Nc1ccc2c(c1)C(=O)N([C@@H](C)CO)C[C@H](C)[C@@H](CN(C)S(=O)(=O)c1cn(C)cn1)OCCCC[C@H](C)O2 | 48 | 0 | · | -2[16.7 µM] | -3
O=C(NC1CCCC1)N1CC(=O)N2[C@H](CO)[C@@H](c3ccc(-c4cccnc4)cc3)[C@@H]2C1 | -13 | · | 0 | · | 1
CCCCCCCCN1C(=O)[C@H](CC(=O)NCc2cccc3ccccc23)C[C@@]2(C(=O)OCC)CCC=C12 | -7 | 0 | 0 | · | 16*

Assay outcomes: PubChem BioAssay, Broad Institute
